Entries after “also recorded” stand apart in the source; their conditions may differ.
Assays:
NMR secondary structure = assay type: physicochemical; conditions: average of representative NMR conformers, SDS micelles
Outline: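 Test peptides at 5 mM in 90% H2O/10% D2O, pH 4.5, with perdeuterated SDS (300 mM) added to give a peptide:detergent ratio of 1:60. 1D spectra were recorded at 300–320 K. DQF-COSY, TOCSY and NOESY spectra were acquired, with 340 ms NOESY used for restraints (1.8–2.7, 1.8–3.5 or 1.8–5 Å). CYANA generated 50 structures and the 20 with lowest target function were kept. Structures were energy-minimised and refined with 3JHNHα-derived dihedrals. Secondary shifts are relative to random-coil values.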

[1] = Circular dichroism spectropolarimetry in membrane-mimetic solvents; assay type: physicochemical; conditions: 75 μM peptide; for CD conformation in phosphate buffer: Na2HPO4/KH2PO4 buffer, pH 7.0; for CD conformation in SDS: SDS in phosphate buffer; for CD isodichroic point: SDS titration; for CD conformation in methanol: methanol (up to 50%)
Gαo (N18TG2 membranes) = assay: [35S]GTPγS binding, antibody-capture SPA, Gαo, N18TG2 membranes; assay type: biochemical
Outline: (§1)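 N18TG2 neuroblastoma membranes (5 µg protein) were incubated with [35S]GTPγS plus WIN55212–2 (1 µM), unphosphorylated IL4 peptide (100 µM) or phosphopeptides (20–100 µM). Captured by SPA with anti-Gαo (n=3–4) or anti-Gαi3 (n=3–5) antibody. Specific binding (CPM) = total minus non-specific. Normalised to mean WIN55212–2 stimulation as 100%. Mean ± SEM; one-way ANOVA with Dunnett's post hoc test.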

Gαi3 (N18TG2 membranes) = assay: [35S]GTPγS binding, antibody-capture SPA, Gαi3, N18TG2 membranes; assay type: biochemical; conditions: for [35S]GTPγS binding to Gαi3 compared with IL4: N18TG2 membranes (5 µg protein), peptides up to 100 µM, IL4 100 µM, n=3-5
Outline: as §1

[2] = system: adenylyl cyclase (AC6) in N18TG2 cells; assay: Inhibition of forskolin-stimulated cAMP accumulation in N18TG2 cells; assay type: cell-based; conditions: for Inhibition of cAMP accumulation at 100 µM versus IL4 or IL4pSer402: forskolin 1 µM, peptide 100 µM, n=3
[3] = cited from earlier work
[4] = system: cAMP (Gi/o pathway); Chinese hamster ovary cells without CB1R; conditions: cited from earlier work
Gi/o = conditions: cited from earlier work
[5] = at reported concentrations, ANOVA, Dunnett's

RSKDLRHAFRpSMFPSSE [IL4pSer411]
Distance between Cα carbons of Arg401 and Glu417 (NMR secondary structure): 23.68 Å
CD conformation in phosphate buffer [1]: random coil structure
CD conformation in SDS [1]: characteristics of α-helical structure
CD isodichroic point [1]: 203 nm
CD conformation in TFE [1]: random coil structure
CD conformation in methanol [1]: random coil structure
CD negative minimum wavelength in phosphate buffer ([1]; phosphate buffer pH 7.0): 198 nm
Significance of Gαo stimulation versus WIN55212–2 and IL4 (Gαo (N18TG2 membranes); ANOVA, Dunnett's, ***P<0.0001): significantly different compared to WIN55212–2 and IL4
[35S]GTPγS binding to Gαo, fold greater than WIN55212–2 or IL4 (Gαo (N18TG2 membranes); N18TG2 membranes, WIN55212–2 1 µM, IL4 100 µM): 3 fold
Significance of Gi3 stimulation versus WIN55212–2 (not versus IL4) (Gαi3 (N18TG2 membranes); ANOVA, Dunnett's, *P<0.05): significantly different compared to WIN55212–2 but not IL4
[35S]GTPγS binding to Gαi3 compared with IL4 (Gαi3 (N18TG2 membranes)): more efficacious than IL4
Inhibition of cAMP accumulation at 100 µM versus IL4 or IL4pSer402 ([2]; N18TG2 cells): inhibited cAMP accumulation to a greater extent than IL4 or IL4pSer402; also recorded: more efficaciously than IL4 and IL4pSer402

RpSKDLRHAFRSMFPSSE [IL4pSer402]
Distance between Cα carbons of Arg401 and Glu417 (NMR secondary structure): 23.61 Å
CD conformation in 90% TFE [1]: α-Helical conformation
CD conformation in SDS [1]: α-Helical conformation
CD isodichroic point [1]: 203 nm
Lowest TFE concentration inducing helical conformation ([1]; CD): 40 % TFE
Methanol concentration at which helical conformation is induced ([1]; CD): 50 % methanol
[35S]GTPγS binding to Gαi3 compared with IL4 (Gαi3 (N18TG2 membranes)): not different between IL4 and IL4pSer402

RSKDLRHAFRSMFPpSSE [IL4pSer415]
Distance between Cα carbons of Arg401 and Glu417 (NMR secondary structure): 21.52 Å
CD conformation in 90% TFE [1]: a slight shift toward helicity was initiated
CD conformation in phosphate buffer [1]: random coil
CD conformation in SDS [1]: induction of α-helix in SDS
CD conformation in TFE [1]: random coil
CD conformation in methanol [1]: random coil
[35S]GTPγS binding to Gαi3 compared with IL4 (Gαi3 (N18TG2 membranes)): more efficacious than IL4; also recorded: higher efficacy than IL4
Inhibition of cAMP accumulation at 100 µM versus IL4 or IL4pSer402 ([2]; N18TG2 cells): inhibited cAMP accumulation to a greater extent than IL4 or IL4pSer402; also recorded: more efficaciously than IL4 and IL4pSer402

RSKDLRHAFRSMFPSSE [IL4]
Distance between Cα carbons of Arg401 and Glu417 (NMR secondary structure): 26 Å
Conformation of unphosphorylated IL4 in SDS micelles ([3]; SDS micelles, CD and NMR): induced significant helical structure
CD conformation of unphosphorylated IL4 in aqueous environment ([3]; aqueous): random coil conformation
Reduction of cAMP levels ([4]; CB1R-independent): able to reduce cAMP levels in a CB1R-independent manner
Functional activity in absence of CB1R expression ([4]; Chinese hamster ovary cells without CB1R): still functional
Autonomous G protein activation (Gi/o): can activate G proteins autonomously as a pepducin

CN(C)CCCn1cc(C2=C(c3c[nH]c4ccccc34)C(=O)NC2=O)c2ccccc21 [bisindolylmaleimide 1, reference compound]
Effect of PKC inhibitor on bradykinin augmentation of CP55940 response ([2]; N18TG2 cells, bisindolylmaleimide I 100 nM, bradykinin 100 nM, Fig. 7C): reversed by the PKC inhibitor

Cc1c(C(=O)c2cccc3ccccc23)c2cccc3c2n1[C@H](CN1CCOCC1)CO3 [WIN55212–2, reference compound]
% over stimulation by WIN55212–2, Go (Gαo (N18TG2 membranes); WIN55212–2 1 µM, N18TG2 membranes, anti-Gαo SPA, mean ± SEM): 19±2.8%
Significance of Gαo stimulation versus basal (Gαo (N18TG2 membranes); [5]): significantly different from basal
Significance of Gi3 stimulation by WIN55212–2 versus IL4 (Gαi3 (N18TG2 membranes); ANOVA, Dunnett's, **P<0.005): significantly different compared to IL4 in Gi3
% over stimulation by WIN55212–2, Gi3 (Gαi3 (N18TG2 membranes); WIN55212–2 1 µM, N18TG2 membranes, anti-Gαi3 SPA, mean ± SEM): 62.7 ±6.6%
Significance of Gαi3 stimulation versus basal (Gαi3 (N18TG2 membranes); [5]): significantly different from basal

CCCCCCC(C)(C)c1ccc([C@@H]2C[C@H](O)CC[C@H]2CCCO)c(O)c1 [CP55940, reference compound]
Effect of SR141716 on inhibition of cAMP accumulation by CP55940 ([2]; N18TG2 cells, CP55940 versus CP55940 plus SR141716, **P<0.005): Significant difference was found between CP55940 and CP55940 plus SR141716
CP55940-inhibited cAMP with versus without bradykinin, significance ([2]; forskolin 1 µM or secretin 30 nM, *P<0.05, **P<0.005, n=3–7): significant difference was found comparing the effect of CP55940 with and without BK

Reference: paper PMC7224360 (Peptide science (Hoboken, N.J.), 2018)
